Activity and MIC data for 20 compounds are collected here from ChEMBL document CHEMBL4477166, “18β-Glycyrrhetinic Acid Derivatives Possessing a Trihydroxylated A Ring Are Potent Gram-Positive Antibacterial Agents” (2016).

SMILES strings stand for the structures. ≈ marks a conversion by molar mass, not a printed value. Calls of active or inactive are those of the source. No cut-off for these calls is given here.

Test [1] relates to Pseudomonas aeruginosa. Put plainly: Antibacterial activity against multi-drug resistant Pseudomonas aeruginosa at 100 uM measured after 5 to 6 hrs by microdilution assay. Type of test: functional, organism-based. The procedure, abridged:
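Log-phase cells seeded at 1 × 10⁵ CFU/mL. Single-dose screen at 100 μM, with DMSO cosolvent at most 1% v/v. Growth measured turbidimetrically at 620 nm, before and after incubation with vigorous shaking.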

For test [2], the system named is Staphylococcus aureus. Put plainly: Antibacterial activity against methicillin-resistant Staphylococcus aureus by microdilution assay. It is filed as functional. The gist of the method: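 Log-phase cells seeded at 1 × 10⁵ CFU/mL. Twofold serial dilutions made in broth with DMSO cosolvent, at most 1% v/v. Turbidity read at 620 nm before and after incubation with vigorous shaking. MIC is the lowest concentration with no apparent growth versus the medium-plus-vehicle control. Run in triplicate.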

In another test the test system is Bacillus subtilis. Put plainly: Antibacterial activity against Bacillus subtilis ATCC 6051 by microdilution assay. Type of test: functional. The gist of the method: (§1)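 Turbidimetric broth microdilution. Log-phase cells were washed and resuspended in broth (LB at 37 °C for B. subtilis and S. aureus; oat bran broth at 28 °C for S. scabies) and seeded at 1 × 10⁵ CFU/mL. Twofold serial dilutions were made with DMSO ≤1% (v/v). A620 was read, then plates were incubated with vigorous shaking. MIC was the lowest concentration with no apparent growth versus vehicle-only medium without cells. Run in triplicate.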

Test [3] relates to Pseudomonas aeruginosa. Put plainly: Antibacterial activity against Pseudomonas aeruginosa at 100 uM measured after 5 to 6 hrs by microdilution assay. Type of test: functional, organism-based.
Test [4] concerns Staphylococcus aureus. Nature of the test: Antibacterial activity against Staphylococcus aureus ATCC 25923 by microdilution assay. Type of test: functional. The procedure, abridged:
as §1

Another test concerns Escherichia coli. Nature of the test: Antibacterial activity against Escherichia coli at 100 uM measured after 5 to 6 hrs by microdilution assay. Type of test: functional, organism-based.
A further test concerns Streptomyces scabiei. Nature of the test: Antibacterial activity against Streptomyces scabiei CGMCC4.7610246 by microdilution assay. It is filed as functional. The gist of the method:
as §1

In the case of `CC1(C)[C@@H](O)[C@@H](O)[C@H](O)[C@]2(C)[C@H]3CC=C4[C@@H]5C[C@@](C)(C(=O)O)CC[C@]5(C)CC[C@@]4(C)[C@]3(C)CC[C@@H]12`, the outcome with Pseudomonas aeruginosa [1], in the test with Pseudomonas aeruginosa [3] and with Escherichia coli was inactive. For the same compound, the minimal inhibitory concentration (MIC) against Staphylococcus aureus [2] was over 32 µg/mL; in the test on Bacillus subtilis it was over 31.2 µg/mL; against Staphylococcus aureus [4] it was 15.6 µg/mL (≈ 31.9 µM); in the test with Streptomyces scabiei it was 31.2 µg/mL (≈ 63.8 µM).

In the case of `COC(=O)[C@@]1(C)CC[C@]2(C)CC[C@]3(C)C(=CC(=O)[C@@H]4[C@@]5(C)[C@@H](O)[C@H](O)[C@H](O)C(C)(C)[C@@H]5CC[C@]43C)[C@@H]2C1`, the result with Pseudomonas aeruginosa [1], in the test with Pseudomonas aeruginosa [3] and in the test on Escherichia coli was inactive. The MIC against Staphylococcus aureus [2], against Bacillus subtilis, against Staphylococcus aureus [4] and in the test with Streptomyces scabiei was over 50 µg/mL in each case.

`CC1(C)C(=O)[C@@H]2O[C@@H]2[C@]2(C)[C@H]3CC=C4[C@@H]5C[C@@](C)(C(=O)OCc6ccccc6)CC[C@]5(C)CC[C@@]4(C)[C@]3(C)CC[C@@H]12`: the result with Pseudomonas aeruginosa [1], with Pseudomonas aeruginosa [3] and in the test on Escherichia coli was inactive. Besides, the MIC in the test on Staphylococcus aureus [2], against Bacillus subtilis, against Staphylococcus aureus [4] and in the test with Streptomyces scabiei was over 50 µg/mL each time.

As to `CCCCCCCCCCCCCCCOC(=O)[C@@]1(C)CC[C@]2(C)CC[C@]3(C)C(=CC(=O)[C@@H]4[C@@]5(C)[C@@H](O)[C@H](O)[C@H](O)C(C)(C)[C@@H]5CC[C@]43C)[C@@H]2C1`, the outcome in the test with Pseudomonas aeruginosa [1], in the test with Pseudomonas aeruginosa [3] and with Escherichia coli was inactive. Further, the minimum inhibitory concentration (MIC) in the test with Staphylococcus aureus [2], against Bacillus subtilis, against Staphylococcus aureus [4] and in the test on Streptomyces scabiei was over 50 µg/mL in each case.

Regarding `CC1(C)C(=O)[C@@H]2O[C@@H]2[C@]2(C)[C@H]3C(=O)C=C4[C@@H]5C[C@@](C)(C(=O)OCc6ccccc6)CC[C@]5(C)CC[C@@]4(C)[C@]3(C)CC[C@@H]12`, the result in the test on Pseudomonas aeruginosa [1], in the test with Pseudomonas aeruginosa [3] and in the test on Escherichia coli was inactive. The MIC with Staphylococcus aureus [2], against Bacillus subtilis, in the test with Staphylococcus aureus [4] and in the test on Streptomyces scabiei was over 50 µg/mL each time.

In the case of `CC1(C)[C@@H](O)[C@@H]2O[C@@H]2[C@]2(C)[C@H]3C(=O)C=C4[C@@H]5C[C@@](C)(C(=O)OCc6ccccc6)CC[C@]5(C)CC[C@@]4(C)[C@]3(C)CC[C@@H]12`, the result in the test on Pseudomonas aeruginosa [1], in the test with Pseudomonas aeruginosa [3] and in the test with Escherichia coli was inactive. Also, the MIC with Staphylococcus aureus [2], in the test with Bacillus subtilis, in the test with Staphylococcus aureus [4] and against Streptomyces scabiei was over 50 µg/mL in each case.

`CC1(C)S[C@@H]2[C@H](NC(=O)[C@H](N)c3ccccc3)C(=O)N2[C@H]1C(=O)O` [AMPICILLIN] registered an MIC against Staphylococcus aureus [4] of 1.4 µg/mL (≈ 4.01 µM).

Take `CC1(C)[C@@H](O)CC[C@]2(C)[C@H]3CC=C4[C@@H]5C[C@@](C)(C(=O)O)CC[C@]5(C)CC[C@@]4(C)[C@]3(C)CC[C@@H]12`: the outcome in the test on Pseudomonas aeruginosa [1], with Pseudomonas aeruginosa [3] and in the test with Escherichia coli was inactive. Also, the MIC against Staphylococcus aureus [2], with Bacillus subtilis, against Staphylococcus aureus [4] and against Streptomyces scabiei was over 50 µg/mL each time.

Consider `CC1(C)[C@@H](O)[C@@H]2O[C@@H]2[C@]2(C)[C@H]3CC=C4[C@@H]5C[C@@](C)(C(=O)OCc6ccccc6)CC[C@]5(C)CC[C@@]4(C)[C@]3(C)CC[C@@H]12`, for which the result in the test with Pseudomonas aeruginosa [1], in the test on Pseudomonas aeruginosa [3] and with Escherichia coli was inactive. Also, the MIC in the test with Staphylococcus aureus [2], against Bacillus subtilis, with Staphylococcus aureus [4] and in the test with Streptomyces scabiei was over 50 µg/mL each time.

Consider `CC1(C)[C@@H](O)[C@@H](O)[C@H](O)[C@]2(C)[C@H]3C(=O)C=C4[C@@H]5C[C@@](C)(C(=O)OCc6ccccc6)CC[C@]5(C)CC[C@@]4(C)[C@]3(C)CC[C@@H]12`, for which the result in the test with Pseudomonas aeruginosa [1], in the test on Pseudomonas aeruginosa [3] and with Escherichia coli was inactive. Moreover, the minimal inhibitory concentration (MIC) is 4 µg/mL (≈ 6.75 µM) with Staphylococcus aureus [2], over 37.8 µg/mL against Bacillus subtilis, over 37.8 µg/mL with Staphylococcus aureus [4] and over 37.8 µg/mL in the test with Streptomyces scabiei.

For the compound `CC1(C)[C@@H](O)CC[C@]2(C)[C@H]3CC=C4[C@@H]5C[C@@](C)(C(=O)OCc6ccccc6)CC[C@]5(C)CC[C@@]4(C)[C@]3(C)CC[C@@H]12`, the result in the test on Pseudomonas aeruginosa [1], in the test on Pseudomonas aeruginosa [3] and in the test on Escherichia coli was inactive. In addition, the minimal inhibitory concentration (MIC) in the test with Staphylococcus aureus [2], against Bacillus subtilis, in the test with Staphylococcus aureus [4] and against Streptomyces scabiei was over 50 µg/mL throughout.

Take `CC1(C)C(=O)CC[C@]2(C)[C@H]3CC=C4[C@@H]5C[C@@](C)(C(=O)OCc6ccccc6)CC[C@]5(C)CC[C@@]4(C)[C@]3(C)CC[C@@H]12`: the result in the test on Pseudomonas aeruginosa [1], in the test with Pseudomonas aeruginosa [3] and in the test on Escherichia coli was inactive. The minimum inhibitory concentration (MIC) against Staphylococcus aureus [2], in the test on Bacillus subtilis, against Staphylococcus aureus [4] and in the test with Streptomyces scabiei was over 50 µg/mL in each case.

As for `CC1(C)[C@@H](O)[C@@H](O)[C@H](O)[C@]2(C)[C@H]3CC=C4[C@@H]5C[C@@](C)(C(=O)OCc6ccccc6[N+](=O)[O-])CC[C@]5(C)CC[C@@]4(C)[C@]3(C)CC[C@@H]12`, the result in the test on Pseudomonas aeruginosa [1], in the test on Pseudomonas aeruginosa [3] and in the test on Escherichia coli was inactive. The minimal inhibitory concentration (MIC) in the test on Staphylococcus aureus [2], with Bacillus subtilis, in the test with Staphylococcus aureus [4] and with Streptomyces scabiei was over 50 µg/mL in each case.

On to `CC1(C)[C@H](O)[C@@H]2O[C@@H]2[C@]2(C)[C@H]3C(=O)C=C4[C@@H]5C[C@@](C)(C(=O)OCc6ccccc6)CC[C@]5(C)CC[C@@]4(C)[C@]3(C)CC[C@@H]12`, for which the outcome in the test on Pseudomonas aeruginosa [1], in the test with Pseudomonas aeruginosa [3] and in the test with Escherichia coli was inactive. Also, the MIC in the test on Staphylococcus aureus [2] was over 32 µg/mL; against Bacillus subtilis it was over 36.7 µg/mL; against Staphylococcus aureus [4], over 36.7 µg/mL; against Streptomyces scabiei, 36.7 µg/mL (≈ 63.8 µM).

Turning to `CC1(C)[C@@H](O)[C@@H](O)[C@H](O)[C@]2(C)[C@H]3CC=C4[C@@H]5C[C@@](C)(C(=O)OCc6ccccc6Cl)CC[C@]5(C)CC[C@@]4(C)[C@]3(C)CC[C@@H]12`, the outcome in the test on Pseudomonas aeruginosa [1], in the test on Pseudomonas aeruginosa [3] and in the test on Escherichia coli was inactive. For the same compound, the MIC in the test on Staphylococcus aureus [2], against Bacillus subtilis, in the test with Staphylococcus aureus [4] and against Streptomyces scabiei was over 50 µg/mL in each case.

For the compound `CC(C)OC(=O)[C@@]1(C)CC[C@]2(C)CC[C@]3(C)C(=CC(=O)[C@@H]4[C@@]5(C)[C@@H](O)[C@H](O)[C@H](O)C(C)(C)[C@@H]5CC[C@]43C)[C@@H]2C1`, the outcome with Pseudomonas aeruginosa [1], with Pseudomonas aeruginosa [3] and in the test on Escherichia coli was inactive. Also, the MIC was 8 µg/mL (≈ 14.7 µM) against Staphylococcus aureus [2], over 34.8 µg/mL against Bacillus subtilis, over 34.8 µg/mL in the test with Staphylococcus aureus [4] and over 34.8 µg/mL against Streptomyces scabiei.

As for `CCCCCOC(=O)[C@@]1(C)CC[C@]2(C)CC[C@]3(C)C(=CC(=O)[C@@H]4[C@@]5(C)[C@@H](O)[C@H](O)[C@H](O)C(C)(C)[C@@H]5CC[C@]43C)[C@@H]2C1`, the result in the test with Pseudomonas aeruginosa [1], in the test on Pseudomonas aeruginosa [3] and with Escherichia coli was inactive. For the same compound, the minimal inhibitory concentration (MIC) in the test with Staphylococcus aureus [2], in the test with Bacillus subtilis, in the test with Staphylococcus aureus [4] and in the test with Streptomyces scabiei was over 50 µg/mL in each case.

Consider `CC1(C)C(=O)C=C[C@]2(C)[C@H]3CC=C4[C@@H]5C[C@@](C)(C(=O)OCc6ccccc6)CC[C@]5(C)CC[C@@]4(C)[C@]3(C)CC[C@@H]12`, for which the outcome with Pseudomonas aeruginosa [1], in the test with Pseudomonas aeruginosa [3] and in the test with Escherichia coli was inactive. Also, the MIC in the test with Staphylococcus aureus [2] was over 32 µg/mL; in the test on Bacillus subtilis, over 34.6 µg/mL; in the test with Staphylococcus aureus [4], over 34.6 µg/mL; against Streptomyces scabiei it was 34.6 µg/mL (≈ 63.7 µM).

On to `CC(C)OC(=O)[C@@]1(C)CC[C@]2(C)CC[C@]3(C)C(=CC[C@@H]4[C@@]5(C)[C@@H](O)[C@H](O)[C@H](O)C(C)(C)[C@@H]5CC[C@]43C)[C@@H]2C1`, for which the outcome in the test on Pseudomonas aeruginosa [1], in the test on Pseudomonas aeruginosa [3] and in the test with Escherichia coli was inactive. The MIC was 2 µg/mL (≈ 3.77 µM) against Staphylococcus aureus [2], over 33.9 µg/mL in the test with Bacillus subtilis, 8.4 µg/mL (≈ 15.8 µM) in the test on Staphylococcus aureus [4] and 4.2 µg/mL (≈ 7.91 µM) against Streptomyces scabiei.

As for `CN[C@@H]1[C@H](O[C@H]2[C@H](O[C@H]3[C@H](O)[C@@H](O)[C@H](N=C(N)N)[C@@H](O)[C@@H]3N=C(N)N)O[C@@H](C)[C@]2(O)C=O)O[C@@H](CO)[C@H](O)[C@H]1O` [STREPTOMYCIN], the results for the MIC against Bacillus subtilis and against Streptomyces scabiei were 2.9 µg/mL (≈ 4.99 µM) and 5.8 µg/mL (≈ 9.97 µM), respectively.
